Test results reported in the array DNA melting data of Ke et al. (doi:10.1101/2024.01.08.574731).

Legend:
[1] = folding enthalpy; higher = less favourable; fluorescence melt of hairpins on a sequencing array, two-state fit; details: sodium 0.088 M
In short: (§1)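 With Cy3 and quencher oligos annealed, library hairpins on a sequenced MiSeq flow cell were imaged for Cy3 fluorescence in 50 mM Na-HEPES pH 8.0, 25 mM NaCl, in 2.5 °C steps up to 60 °C. Melting temperature and folding enthalpy were derived from bootstrapped two-state fits of signals normalised to pre-quench Cy3 and to control constructs. Four replicates were combined by inverse variance, with fitted temperatures raised by 9.35 °C to match UV melts.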

[2] = melting temperature; fluorescence melt of hairpins on a sequencing array, two-state fit, raised by 9.35 °C to match UV melts; details: sodium 0.088 M
In short: as §1

Sequence | folding enthalpy [1] | Tm [2]
GATCAGGCGTCTGATC ((((((....)))))) | -39.3 kcal/mol | 51 °C
GATCGTGCCACGATC ((((((...)))))) | -35.8 kcal/mol | 57.8 °C
GATCCTTTCAAGGATC ((((((....)))))) | -33.3 kcal/mol | 57.7 °C
GGGGAAGGAAACTTTCCC (((.(((....))).))) | -29 kcal/mol | 48.3 °C
GCGAGGCGAAAGCATGGC ((.(.((....)).).)) | -16.4 kcal/mol | 49.3 °C
GATCACAGCGTGATC ((((((...)))))) | -42 kcal/mol | 61.9 °C
GTCCTTGGAAACAAAGAC (((.(((....))).))) | -13.3 kcal/mol | 30.4 °C
GCCTGCCGAAAGGCCGGC (((.(((....))).))) | -22.4 kcal/mol | 64.3 °C
GAGAGTACGAAAGTACTC (((..(((....)))))) | -11.7 kcal/mol | 55.2 °C
GTTTAAGGAAACTTAGAC ((.((((....)))).)) | -14.3 kcal/mol | 32.6 °C
ATGATGAAAATCAT (((((....))))) | -15.2 kcal/mol | 39.5 °C
GGGGATGGAAACATCTCC ((.((((....)))).)) | -32.1 kcal/mol | 50.3 °C
GACTGGCCGAAAGGCGTC (((..(((....)))))) | -11.8 kcal/mol | 50.8 °C
GTATACGAAAGTATATAC ((((((....)))..))) | -14.4 kcal/mol | 34.7 °C
GGGCCCGCGAAAGCGCCC (((..(((....)))))) | -15.6 kcal/mol | 55.8 °C
GCCGTGCGAAAGCTCAGC ((.(.((....)).).)) | -15.4 kcal/mol | 40.4 °C
GATCCATACGTGGATC ((((((....)))))) | -51 kcal/mol | 54.5 °C
GGACTAGCGAAAGCTTCC (((..(((....)))))) | -10.7 kcal/mol | 27.5 °C
GATCATTCTCATGATC ((((((....)))))) | -32.8 kcal/mol | 47.1 °C
GATCTTCCGAAGATC ((((((...)))))) | -31.9 kcal/mol | 43 °C
GCGTTATACGC ((((...)))) | -20.4 kcal/mol | 61.3 °C
GATCCGATAACGGATC ((((((....)))))) | -33.1 kcal/mol | 59.1 °C
GCTCCGCGAAAGCTAAGC (((..((....))..))) | -9.02 kcal/mol | 30.7 °C

Sequence | folding enthalpy [1] | Tm [2]
GAAGGGGGAAACCCTTTC (((.(((....))).))) | -18.7 kcal/mol | 41.1 °C
GTGTAGTCGAAAGACCAC (((..(((....)))))) | -19.5 kcal/mol | 42.1 °C
GGCAGTACGAAAGTAGCC (((..(((....)))))) | -21.6 kcal/mol | 44.9 °C
GATCATGTCTATGATC ((((((....)))))) | -38.9 kcal/mol | 53.1 °C
GACGACGAAAGTCCTGTC ((((((....)))..))) | -16.4 kcal/mol | 31.4 °C
CGTTCGGAAACGACACG ((((((....))).))) | -26.9 kcal/mol | 39.3 °C
CGGGCTCGGAAACGACCG (((..(((....)))))) | -22.6 kcal/mol | 40.6 °C
GGAACGCGAAAGCGATCC (((.(((....))).))) | -27.4 kcal/mol | 59 °C
CGCAACGGAAACGTCGCG (((.(((....))).))) | -42.6 kcal/mol | 52.1 °C
GCGTGCCGACGC ((((....)))) | -19.3 kcal/mol | 60.1 °C
GATCTCCTCGAGATC ((((((...)))))) | -38.6 kcal/mol | 54.5 °C
GATCTCTCACGAGATC ((((((....)))))) | -37.2 kcal/mol | 51.6 °C
GCTATCGGAAACGATGGC ((.((((....)))).)) | -47.6 kcal/mol | 52.9 °C
GATCGTTGAAACGATC ((((((....)))))) | -39.2 kcal/mol | 54.8 °C
GCCTAGGGAAACCTAGAC (.(((((....))))).) | -19.6 kcal/mol | 35.4 °C
GGGACCGAAAGGTCACCC ((((((....)))..))) | -12.2 kcal/mol | 56.9 °C
GATCGGTATTCCGATC ((((((....)))))) | -42 kcal/mol | 58.4 °C
GTTTATCGAAAGATTAAC (((.(((....))).))) | -28.9 kcal/mol | 33.5 °C
CGATCGGAAACGAAGTCG ((((((....)))..))) | -11.7 kcal/mol | 25.6 °C
GGACGTGGAAACACACCC ((..(((....)))..)) | -7.91 kcal/mol | 25 °C
GAACGCGAAAGCGCATTC ((((((....)))..))) | -7.58 kcal/mol | 25.9 °C
GATCGAAGCTTCGATC ((((((....)))))) | -49.6 kcal/mol | 56.5 °C
GGTGGCCGAAAGGCACC (((.(((....)))))) | -18.5 kcal/mol | 61.8 °C

Sequence | folding enthalpy [1] | Tm [2]
GTTATGGGAAACCATGAC ((.((((....)))).)) | -34.4 kcal/mol | 43.5 °C
GCCACGTCGAAAGACGGC (((..(((....)))))) | -10.8 kcal/mol | 49.5 °C
GATCCTGAGAGGATC ((((((...)))))) | -31.1 kcal/mol | 50.7 °C
GATCCCTGCAGGGATC ((((((....)))))) | -37.8 kcal/mol | 66 °C
GATCCAGACCTGGATC ((((((....)))))) | -44.8 kcal/mol | 54.6 °C
GGCAGGGCGAAAGCCGCC (((..(((....)))))) | -18.4 kcal/mol | 63.3 °C
GGCTGGCCGAAAGGCGCC (((..(((....)))))) | -16.4 kcal/mol | 61 °C
GATCATTCGAATGATC ((((((....)))))) | -46.8 kcal/mol | 50.5 °C
GTTCTCGAAAGAGGGAAC ((((((....)))..))) | -17.6 kcal/mol | 31.4 °C
GCGTGCGAAAGCAAACGC ((((((....)))..))) | -29.6 kcal/mol | 60.2 °C
GAGCACCGAAAGGTCCTC (((.(((....))).))) | -22.2 kcal/mol | 40.8 °C
GCCCAACCGAAAGGTGGC (((..(((....)))))) | -18.8 kcal/mol | 51.6 °C
GGCCACGAAAGTGGGGCC ((((((....)))..))) | -14.2 kcal/mol | 60.3 °C
GATGAACGAAAGTTGATC (((.(((....))).))) | -22.7 kcal/mol | 38.1 °C
GCCCGGCGAAAGCCCAGC ((..(((....)))..)) | -9.79 kcal/mol | 32.7 °C
GATCTACAGGTAGATC ((((((....)))))) | -37.6 kcal/mol | 48.8 °C
GAGGCCGGAAACGACCCC (.((.((....)).)).) | -19.7 kcal/mol | 30.6 °C
GTTACGCGAAAGCGAAC (((.(((....)))))) | -13.7 kcal/mol | 40 °C
GCAAGACGAAAGTCATGC (((.(((....))).))) | -32.2 kcal/mol | 54.4 °C
GTTTTTCGAAAGAAAAC (((.(((....)))))) | -21.4 kcal/mol | 35.8 °C
GATCCTCCAAGGATC ((((((...)))))) | -31.8 kcal/mol | 53.7 °C
GCAGTGCGAAAGCCCAGC ((.(.((....)).).)) | -15.4 kcal/mol | 38 °C
GAGTAAGGAAACTTACTC (((((((....))))))) | -43.1 kcal/mol | 52.1 °C
